Reference: publication PMC12166256 (Clinical Pharmacology and Therapeutics, 2025)

Assay: MAD study: safety and tolerability
Assay type: in vivo, human
In short: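 Healthy males aged 18–55 with BMI 18–30 kg/m² were followed through dosing and a 6–8-day follow-up. Checks: physical examination, clinical laboratory tests, vital signs and 12-lead ECG, with adverse events coded in MedDRA. Events of special interest: ALT ≥2×ULN, QTcF ≥500 ms, Grade ≥2 photosensitivity, symptomatic overdose. Treatment-emergent events were summarised descriptively by organ class, preferred term and dose level for all exposed participants.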

Compound: CN1C(=O)c2cccc(OC(F)F)c2[C@H]2C[C@@H]1c1nc3ccc(-c4cnc(C5(N)CCC5)nc4)cc3n12 [Balinatunfib]
- Alanine aminotransferase increased TEAE, events (MAD 200 mg BID, N = 8): 0
- Alanine aminotransferase increased TEAE, participants (MAD 200 mg BID, N = 8): 0 n (%)
- Any event TEAE, events (MAD 200 mg BID, N = 8): 7
- Any event TEAE, participants (MAD 200 mg BID, N = 8): 4 (50.0) n (%)
- Constipation TEAE, events (MAD 200 mg BID, N = 8): 0
- Constipation TEAE, participants (MAD 200 mg BID, N = 8): 0 n (%)
- Diarrhea TEAE, events (MAD 200 mg BID, N = 8): 1
- Diarrhea TEAE, participants (MAD 200 mg BID, N = 8): 1 (12.5) n (%)
- Dry skin TEAE, events (MAD 200 mg BID, N = 8): 2
- Dry skin TEAE, participants (MAD 200 mg BID, N = 8): 2 (25.0) n (%)
- Dysgeusia TEAE, events (MAD 200 mg BID, N = 8): 1
- Dysgeusia TEAE, participants (MAD 200 mg BID, N = 8): 1 (12.5) n (%)
- Gastrointestinal disorders TEAE, events (MAD 200 mg BID, N = 8): 1
- Gastrointestinal disorders TEAE, participants (MAD 200 mg BID, N = 8): 1 (12.5) n (%)
- General disorders and administration site conditions TEAE, events (MAD 200 mg BID, N = 8): 1
- General disorders and administration site conditions TEAE, participants (MAD 200 mg BID, N = 8): 1 (12.5) n (%)
- Headache TEAE, events (MAD 200 mg BID, N = 8): 0
- Headache TEAE, participants (MAD 200 mg BID, N = 8): 0 n (%)
- Injury, poisoning, and procedural complications TEAE, events (MAD 200 mg BID, N = 8): 0
- Injury, poisoning, and procedural complications TEAE, participants (MAD 200 mg BID, N = 8): 0 n (%)
- Investigations TEAE, events (MAD 200 mg BID, N = 8): 0
- Investigations TEAE, participants (MAD 200 mg BID, N = 8): 0 n (%)
- Medical device site reaction TEAE, events (MAD 200 mg BID, N = 8): 1
- Medical device site reaction TEAE, participants (MAD 200 mg BID, N = 8): 1 (12.5) n (%)
- Musculoskeletal and connective tissue disorders TEAE, events (MAD 200 mg BID, N = 8): 0
- Musculoskeletal and connective tissue disorders TEAE, participants (MAD 200 mg BID, N = 8): 0 n (%)
- Nasal dryness TEAE, events (MAD 200 mg BID, N = 8): 2
- Nasal dryness TEAE, participants (MAD 200 mg BID, N = 8): 2 (25.0) n (%)
- Neck pain TEAE, events (MAD 200 mg BID, N = 8): 0
- Neck pain TEAE, participants (MAD 200 mg BID, N = 8): 0 n (%)
- Nervous system disorders TEAE, events (MAD 200 mg BID, N = 8): 1
- Nervous system disorders TEAE, participants (MAD 200 mg BID, N = 8): 1 (12.5) n (%)
- Oropharyngeal pain TEAE, events (MAD 200 mg BID, N = 8): 0
- Oropharyngeal pain TEAE, participants (MAD 200 mg BID, N = 8): 0 n (%)
- Reproductive system and breast disorders TEAE, events (MAD 200 mg BID, N = 8): 0
- Reproductive system and breast disorders TEAE, participants (MAD 200 mg BID, N = 8): 0 n (%)
- Respiratory, thoracic, and mediastinal disorders TEAE, events (MAD 200 mg BID, N = 8): 2
- Respiratory, thoracic, and mediastinal disorders TEAE, participants (MAD 200 mg BID, N = 8): 2 (25.0) n (%)
- Skin and subcutaneous tissue disorders TEAE, events (MAD 200 mg BID, N = 8): 2
- Skin and subcutaneous tissue disorders TEAE, participants (MAD 200 mg BID, N = 8): 2 (25.0) n (%)
- Sneezing TEAE, events (MAD 200 mg BID, N = 8): 0
- Sneezing TEAE, participants (MAD 200 mg BID, N = 8): 0 n (%)
- Testicular mass TEAE, events (MAD 200 mg BID, N = 8): 0
- Testicular mass TEAE, participants (MAD 200 mg BID, N = 8): 0 n (%)
- Wound TEAE, events (MAD 200 mg BID, N = 8): 0
- Wound TEAE, participants (MAD 200 mg BID, N = 8): 0 n (%)
- PCSA QTcF increase from baseline ]30-60] msec, participants n/N1 (MAD 300 mg BID): four
- ALT in the participant with ALT > 3 ULN (MAD 300 mg BID, Day 18, 4 days after the last dose): 181 IU/L
- Abdominal pain TEAE, events (MAD 300 mg BID, N = 8): 1
- Abdominal pain TEAE, participants (MAD 300 mg BID, N = 8): 1 (12.5) n (%)
- Alanine aminotransferase increased TEAE, events (MAD 300 mg BID, N = 8): 1
- Alanine aminotransferase increased TEAE, participants (MAD 300 mg BID, N = 8): 1 (12.5) n (%)
- Any event TEAE, events (MAD 300 mg BID, N = 8): 3
- Any event TEAE, participants (MAD 300 mg BID, N = 8): 2 (25.0) n (%)
- Constipation TEAE, events (MAD 300 mg BID, N = 8): 1
- Constipation TEAE, participants (MAD 300 mg BID, N = 8): 1 (12.5) n (%)
- Diarrhea TEAE, events (MAD 300 mg BID, N = 8): 0
- Diarrhea TEAE, participants (MAD 300 mg BID, N = 8): 0 n (%)
- Dry skin TEAE, events (MAD 300 mg BID, N = 8): 0
- Dry skin TEAE, participants (MAD 300 mg BID, N = 8): 0 n (%)
- Dysgeusia TEAE, events (MAD 300 mg BID, N = 8): 0
- Dysgeusia TEAE, participants (MAD 300 mg BID, N = 8): 0 n (%)
- Gastrointestinal disorders TEAE, events (MAD 300 mg BID, N = 8): 2
- Gastrointestinal disorders TEAE, participants (MAD 300 mg BID, N = 8): 1 (12.5) n (%)
- General disorders and administration site conditions TEAE, events (MAD 300 mg BID, N = 8): 0
- General disorders and administration site conditions TEAE, participants (MAD 300 mg BID, N = 8): 0 n (%)
- Headache TEAE, events (MAD 300 mg BID, N = 8): 0
- Headache TEAE, participants (MAD 300 mg BID, N = 8): 0 n (%)
- Injury, poisoning, and procedural complications TEAE, events (MAD 300 mg BID, N = 8): 0
- Injury, poisoning, and procedural complications TEAE, participants (MAD 300 mg BID, N = 8): 0 n (%)
- Investigations TEAE, events (MAD 300 mg BID, N = 8): 1
- Investigations TEAE, participants (MAD 300 mg BID, N = 8): 1 (12.5) n (%)
- Medical device site reaction TEAE, events (MAD 300 mg BID, N = 8): 0
- Medical device site reaction TEAE, participants (MAD 300 mg BID, N = 8): 0 n (%)
- Musculoskeletal and connective tissue disorders TEAE, events (MAD 300 mg BID, N = 8): 0
- Musculoskeletal and connective tissue disorders TEAE, participants (MAD 300 mg BID, N = 8): 0 n (%)
- Nasal dryness TEAE, events (MAD 300 mg BID, N = 8): 0
- Nasal dryness TEAE, participants (MAD 300 mg BID, N = 8): 0 n (%)
- Neck pain TEAE, events (MAD 300 mg BID, N = 8): 0
- Neck pain TEAE, participants (MAD 300 mg BID, N = 8): 0 n (%)
- Nervous system disorders TEAE, events (MAD 300 mg BID, N = 8): 0
- Nervous system disorders TEAE, participants (MAD 300 mg BID, N = 8): 0 n (%)
- Oropharyngeal pain TEAE, events (MAD 300 mg BID, N = 8): 0
- Oropharyngeal pain TEAE, participants (MAD 300 mg BID, N = 8): 0 n (%)
- Reproductive system and breast disorders TEAE, events (MAD 300 mg BID, N = 8): 0
- Reproductive system and breast disorders TEAE, participants (MAD 300 mg BID, N = 8): 0 n (%)
- Respiratory, thoracic, and mediastinal disorders TEAE, events (MAD 300 mg BID, N = 8): 0
- Respiratory, thoracic, and mediastinal disorders TEAE, participants (MAD 300 mg BID, N = 8): 0 n (%)
- Skin and subcutaneous tissue disorders TEAE, events (MAD 300 mg BID, N = 8): 0
- Skin and subcutaneous tissue disorders TEAE, participants (MAD 300 mg BID, N = 8): 0 n (%)
- Sneezing TEAE, events (MAD 300 mg BID, N = 8): 0
- Sneezing TEAE, participants (MAD 300 mg BID, N = 8): 0 n (%)
- Testicular mass TEAE, events (MAD 300 mg BID, N = 8): 0
- Testicular mass TEAE, participants (MAD 300 mg BID, N = 8): 0 n (%)
- Wound TEAE, events (MAD 300 mg BID, N = 8): 0
- Wound TEAE, participants (MAD 300 mg BID, N = 8): 0 n (%)
- participants with AESIs (ALT increase) (MAD, all balinatunfib groups): four
- participants with at least one TEAE (MAD, all balinatunfib groups (12/32)): 37.5%
- tolerability (all repeated oral doses (100–600 mg total daily dose, 14 days)): well tolerated
